Measured values reported in ChEMBL document CHEMBL4261538, “Synthesis and molecular docking studies of xanthone attached amino acids as potential antimicrobial and anti-inflammatory agents” (Medchemcomm, 2017).
Values after ≈ are worked out from the molar mass of the structure shown. Active and inactive are the calls of the source. The calls are words filed in the database; no cut-off is given here.

Key:
[1] = system: Candida albicans; assay: Antifungal activity against Candida albicans at 75 ug/ml incubated for 48 hrs by agar well diffusion method; type: functional; conditions: read-out: DIZ
Summary of the method: (§1)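 Compounds dissolved in DMSO at 5 mg mL⁻¹ and 5–20 µL added to 6 mm wells, giving 25, 50, 75, 100 µg per well. Bavistin was the positive control and DMSO the negative control. Plates incubated at 28 °C for 48 h, then inhibition zone diameter (mm) measured. Values are means of three determinations.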

[2] = system: Klebsiella pneumoniae; assay: Antibacterial activity against Klebsiella pneumoniae at 100 ug/ml incubated for 24 hrs by agar well diffusion method; type: functional; conditions: read-out: DIZ
Summary of the method: as §1, with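 “Bacteria grown in nutrient broth at 37 °C for 24 h, then subcultured at room temperature. Compounds” for “Compounds”, “Gentamicin” for “Bavistin”, “held” for “incubated”, “37” for “28”, “24” for “48”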

[3] = system: Aspergillus niger; assay: Antifungal activity against Aspergillus niger at 50 ug/ml incubated for 48 hrs by agar well diffusion method; type: functional; conditions: read-out: DIZ; summary of the method: as §1
[4] = system: Erythrocyte; assay: Anti-inflammatory activity in human RBC assessed as inhibition of hypotonic solution-induced hemolysis after 10 mins by spectrophotometric method; type: functional, cell-based
Summary of the method: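 Human blood (heparinized) washed with 0.9% saline, packed cells made into a 40% v/v stock in isotonic phosphate buffer (154 mM NaCl, 10 mM sodium phosphate, pH 7.4). Stock RBC mixed with hypotonic buffer (50 mM NaCl, 10 mM phosphate, pH 7.4) plus sample at 20–100 µg mL⁻¹.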

[5] = system: Fusarium oxysporum; assay: Antifungal activity against Fusarium oxysporum at 75 ug/ml incubated for 48 hrs by agar well diffusion method; type: functional; conditions: for zone of inhibition at 75 µg/mL: read-out: DIZ; summary of the method: as §1
[6] = system: Candida albicans; assay: Antifungal activity against Candida albicans at 100 ug/ml incubated for 48 hrs by agar well diffusion method; type: functional; conditions: read-out: DIZ; summary of the method: as §1
[7] = system: Escherichia coli; assay: Antibacterial activity against Escherichia coli at 50 ug/ml incubated for 24 hrs by agar well diffusion method; type: functional; conditions: read-out: DIZ
Summary of the method: as §1, with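 “Bacteria grown in nutrient broth at 37 °C for 24 h, then subcultured at room temperature. Compounds” for “Compounds”, “Gentamicin” for “Bavistin”, “held” for “incubated”, “37” for “28”, “24” for “48”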

[8] = system: Klebsiella pneumoniae; assay: Antibacterial activity against Klebsiella pneumoniae at 50 ug/ml incubated for 24 hrs by agar well diffusion method; type: functional; conditions: read-out: DIZ
Summary of the method: as §1, with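 “Bacteria grown in nutrient broth at 37 °C for 24 h, then subcultured at room temperature. Compounds” for “Compounds”, “Gentamicin” for “Bavistin”, “held” for “incubated”, “37” for “28”, “24” for “48”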

[9] = system: Klebsiella pneumoniae; assay: Antibacterial activity against Klebsiella pneumoniae at 75 ug/ml incubated for 24 hrs by agar well diffusion method; type: functional; conditions: read-out: DIZ
Summary of the method: as §1, with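 “Bacteria grown in nutrient broth at 37 °C for 24 h, then subcultured at room temperature. Compounds” for “Compounds”, “Gentamicin” for “Bavistin”, “held” for “incubated”, “37” for “28”, “24” for “48”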

[10] = system: Bacillus subtilis; assay: Antibacterial activity against Bacillus subtilis at 50 ug/ml incubated for 24 hrs by agar well diffusion method; type: functional; conditions: read-out: DIZ
Summary of the method: as §1, with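 “Bacteria grown in nutrient broth at 37 °C for 24 h, then subcultured at room temperature. Compounds” for “Compounds”, “Gentamicin” for “Bavistin”, “held” for “incubated”, “37” for “28”, “24” for “48”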

[11] = system: Fusarium oxysporum; assay: Antifungal activity against Fusarium oxysporum at 100 ug/ml incubated for 48 hrs by agar well diffusion method; type: functional; conditions: for zone of inhibition at 100 µg/mL: read-out: DIZ; summary of the method: as §1
[12] = system: Escherichia coli; assay: Antibacterial activity against Escherichia coli at 75 ug/ml incubated for 24 hrs by agar well diffusion method; type: functional; conditions: read-out: DIZ
Summary of the method: as §1, with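 “Bacteria grown in nutrient broth at 37 °C for 24 h, then subcultured at room temperature. Compounds” for “Compounds”, “Gentamicin” for “Bavistin”, “held” for “incubated”, “37” for “28”, “24” for “48”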

[13] = system: Bacillus subtilis; assay: Antibacterial activity against Bacillus subtilis at 25 ug/ml incubated for 24 hrs by agar well diffusion method; type: functional; conditions: read-out: DIZ
Summary of the method: as §1, with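 “Bacteria grown in nutrient broth at 37 °C for 24 h, then subcultured at room temperature. Compounds” for “Compounds”, “Gentamicin” for “Bavistin”, “held” for “incubated”, “37” for “28”, “24” for “48”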

[14] = system: Candida albicans; assay: Antifungal activity against Candida albicans at 50 ug/ml incubated for 48 hrs by agar well diffusion method; type: functional; conditions: read-out: DIZ; summary of the method: as §1
[15] = system: Staphylococcus aureus; assay: Antibacterial activity against Staphylococcus aureus at 75 ug/ml incubated for 24 hrs by agar well diffusion method; type: functional; conditions: read-out: DIZ
Summary of the method: as §1, with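 “Bacteria grown in nutrient broth at 37 °C for 24 h, then subcultured at room temperature. Compounds” for “Compounds”, “Gentamicin” for “Bavistin”, “held” for “incubated”, “37” for “28”, “24” for “48”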

[16] = system: Aspergillus niger; assay: Antifungal activity against Aspergillus niger at 100 ug/ml incubated for 48 hrs by agar well diffusion method; type: functional; conditions: read-out: DIZ; summary of the method: as §1
[17] = system: Fusarium oxysporum; assay: Antifungal activity against Fusarium oxysporum at 50 ug/ml incubated for 48 hrs by agar well diffusion method; type: functional; conditions: for zone of inhibition at 50 µg/mL: read-out: DIZ; summary of the method: as §1
[18] = system: Klebsiella pneumoniae; assay: Antibacterial activity against Klebsiella pneumoniae at 25 ug/ml incubated for 24 hrs by agar well diffusion method; type: functional; conditions: read-out: DIZ
Summary of the method: as §1, with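 “Bacteria grown in nutrient broth at 37 °C for 24 h, then subcultured at room temperature. Compounds” for “Compounds”, “Gentamicin” for “Bavistin”, “held” for “incubated”, “37” for “28”, “24” for “48”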

[19] = system: Staphylococcus aureus; assay: Antibacterial activity against Staphylococcus aureus at 100 ug/ml incubated for 24 hrs by agar well diffusion method; type: functional; conditions: read-out: DIZ
Summary of the method: as §1, with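 “Bacteria grown in nutrient broth at 37 °C for 24 h, then subcultured at room temperature. Compounds” for “Compounds”, “Gentamicin” for “Bavistin”, “held” for “incubated”, “37” for “28”, “24” for “48”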

[20] = system: Aspergillus niger; assay: Antifungal activity against Aspergillus niger at 75 ug/ml incubated for 48 hrs by agar well diffusion method; type: functional; conditions: read-out: DIZ; summary of the method: as §1
[21] = system: Escherichia coli; assay: Antibacterial activity against Escherichia coli at 25 ug/ml incubated for 24 hrs by agar well diffusion method; type: functional; conditions: read-out: DIZ
Summary of the method: as §1, with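 “Bacteria grown in nutrient broth at 37 °C for 24 h, then subcultured at room temperature. Compounds” for “Compounds”, “Gentamicin” for “Bavistin”, “held” for “incubated”, “37” for “28”, “24” for “48”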

[22] = system: Bacillus subtilis; assay: Antibacterial activity against Bacillus subtilis at 75 ug/ml incubated for 24 hrs by agar well diffusion method; type: functional; conditions: read-out: DIZ
Summary of the method: as §1, with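 “Bacteria grown in nutrient broth at 37 °C for 24 h, then subcultured at room temperature. Compounds” for “Compounds”, “Gentamicin” for “Bavistin”, “held” for “incubated”, “37” for “28”, “24” for “48”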

[23] = system: Staphylococcus aureus; assay: Antibacterial activity against Staphylococcus aureus at 25 ug/ml incubated for 24 hrs by agar well diffusion method; type: functional; conditions: read-out: DIZ
Summary of the method: as §1, with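 “Bacteria grown in nutrient broth at 37 °C for 24 h, then subcultured at room temperature. Compounds” for “Compounds”, “Gentamicin” for “Bavistin”, “held” for “incubated”, “37” for “28”, “24” for “48”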

[24] = system: Aspergillus niger; assay: Antifungal activity against Aspergillus niger at 25 ug/ml incubated for 48 hrs by agar well diffusion method; type: functional; conditions: read-out: DIZ; summary of the method: as §1
[25] = system: Bacillus subtilis; assay: Antibacterial activity against Bacillus subtilis at 100 ug/ml incubated for 24 hrs by agar well diffusion method; type: functional; conditions: read-out: DIZ
Summary of the method: as §1, with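 “Bacteria grown in nutrient broth at 37 °C for 24 h, then subcultured at room temperature. Compounds” for “Compounds”, “Gentamicin” for “Bavistin”, “held” for “incubated”, “37” for “28”, “24” for “48”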

[26] = system: Fusarium oxysporum; assay: Antifungal activity against Fusarium oxysporum at 25 ug/ml incubated for 48 hrs by agar well diffusion method; type: functional; conditions: for zone of inhibition at 25 µg/mL: read-out: DIZ; summary of the method: as §1
[27] = system: Staphylococcus aureus; assay: Antibacterial activity against Staphylococcus aureus at 50 ug/ml incubated for 24 hrs by agar well diffusion method; type: functional; conditions: read-out: DIZ
Summary of the method: as §1, with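 “Bacteria grown in nutrient broth at 37 °C for 24 h, then subcultured at room temperature. Compounds” for “Compounds”, “Gentamicin” for “Bavistin”, “held” for “incubated”, “37” for “28”, “24” for “48”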

[28] = system: Escherichia coli; assay: Antibacterial activity against Escherichia coli at 100 ug/ml incubated for 24 hrs by agar well diffusion method; type: functional; conditions: read-out: DIZ
Summary of the method: as §1, with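 “Bacteria grown in nutrient broth at 37 °C for 24 h, then subcultured at room temperature. Compounds” for “Compounds”, “Gentamicin” for “Bavistin”, “held” for “incubated”, “37” for “28”, “24” for “48”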

[29] = system: Candida albicans; assay: Antifungal activity against Candida albicans at 25 ug/ml incubated for 48 hrs by agar well diffusion method; type: functional; conditions: read-out: DIZ; summary of the method: as §1

| SMILES | zone of inhibition at 75 µg/mL [1] [mm] | zone of inhibition at 100 µg/mL [2] [mm] | zone of inhibition at 50 µg/mL [3] [mm] | zone of inhibition at 100 µg/mL [6] [mm] | zone of inhibition at 50 µg/mL [7] [mm] | zone of inhibition at 50 µg/mL [8] [mm] | zone of inhibition at 75 µg/mL [9] [mm] | zone of inhibition at 50 µg/mL [10] [mm] | zone of inhibition at 75 µg/mL [12] [mm] | zone of inhibition at 25 µg/mL [13] [mm] | zone of inhibition at 50 µg/mL [14] [mm] | zone of inhibition at 75 µg/mL [15] [mm] | zone of inhibition at 100 µg/mL [16] [mm] | zone of inhibition at 25 µg/mL [18] [mm] | zone of inhibition at 100 µg/mL [19] [mm] | zone of inhibition at 75 µg/mL [20] [mm] | zone of inhibition at 25 µg/mL [21] [mm] | zone of inhibition at 75 µg/mL [22] [mm] | zone of inhibition at 25 µg/mL [23] [mm] | zone of inhibition at 25 µg/mL [24] [mm] | further results |
| --- | --- | --- | --- | --- | --- | --- | --- | --- | --- | --- | --- | --- | --- | --- | --- | --- | --- | --- | --- | --- | --- |
| CC[C@H](C)[C@H](NC(=O)OC(C)(C)C)C(=O)Oc1ccc2c(=O)c3ccccc3oc2c1 | 17 | 25 | 12 | 22 | 12 | 14 | 20 | 11 | 19 | 7 | 13 | 15 | 20 | 7 | 19 | 16 | 8 | 14 | 4 | 8 | IC50 [4]: 60 µg/mL (≈ 141 µM); diameter of the inhibition zone (DIZ) [5]: inactive; diameter of the inhibition zone (DIZ) [11]: inactive; diameter of the inhibition zone (DIZ) [17]: inactive; zone of inhibition at 100 µg/mL [25]: 19 mm; diameter of the inhibition zone (DIZ) [26]: inactive; zone of inhibition at 50 µg/mL [27]: 10 mm; zone of inhibition at 100 µg/mL [28]: 22 mm; zone of inhibition at 25 µg/mL [29]: 9 mm |
| N[C@@H](Cc1c[nH]c2ccccc12)C(=O)O [TRYPTOPHAN] | 13 | 17 | 7 | 16 | 9 | 10 | 13 | 8 | 14 | 4 | 9 | 13 | 14 | 6 | 19 | 11 | 6 | 12 | 6 | 4 | zone of inhibition at 75 µg/mL [5]: 9 mm; zone of inhibition at 100 µg/mL [11]: 11 mm; zone of inhibition at 50 µg/mL [17]: 7 mm; zone of inhibition at 100 µg/mL [25]: 15 mm; zone of inhibition at 25 µg/mL [26]: 4 mm; zone of inhibition at 50 µg/mL [27]: 9 mm; zone of inhibition at 100 µg/mL [28]: 17 mm; zone of inhibition at 25 µg/mL [29]: 5 mm |
| CC(C)C[C@H](N)C(=O)Oc1ccc2c(=O)c3ccccc3oc2c1.Cl | 19 | 26 | 14 | 21 | 14 | 16 | 22 | 19 | 20 | 13 | 15 | 15 | 22 | 10 | 21 | 19 | 8 | 24 | 9 | 10 | IC50 [4]: 70 µg/mL; zone of inhibition at 75 µg/mL [5]: 17 mm; zone of inhibition at 100 µg/mL [11]: 19 mm; zone of inhibition at 50 µg/mL [17]: 13 mm; zone of inhibition at 100 µg/mL [25]: 29 mm; zone of inhibition at 25 µg/mL [26]: 9 mm; zone of inhibition at 50 µg/mL [27]: 12 mm; zone of inhibition at 100 µg/mL [28]: 24 mm; zone of inhibition at 25 µg/mL [29]: 10 mm |
